Experimental data published in ChEMBL document CHEMBL4014319, “Tolvaptan-Type Vasopressin Receptor Ligands: Important Role of Axial Chirality in the Active Form” (J Med Chem, 2017).

Experiments:
Vasopressin V1a receptor = Vasopressin V1a receptor (Homo sapiens, UniProt P37288); assay: Displacement of [125I] phenylacetyl-D-Tyr(Me)-Phe-Gln-Asn-Arg-Pro-Arg-Tyr-NH2 from human recombinant vasopressin V1a receptor expressed in HEK293 after 2 hrs by liquid scintillation counting method; type: cell-based
Vasopressin V1a receptor, sequence (P37288 whole entry): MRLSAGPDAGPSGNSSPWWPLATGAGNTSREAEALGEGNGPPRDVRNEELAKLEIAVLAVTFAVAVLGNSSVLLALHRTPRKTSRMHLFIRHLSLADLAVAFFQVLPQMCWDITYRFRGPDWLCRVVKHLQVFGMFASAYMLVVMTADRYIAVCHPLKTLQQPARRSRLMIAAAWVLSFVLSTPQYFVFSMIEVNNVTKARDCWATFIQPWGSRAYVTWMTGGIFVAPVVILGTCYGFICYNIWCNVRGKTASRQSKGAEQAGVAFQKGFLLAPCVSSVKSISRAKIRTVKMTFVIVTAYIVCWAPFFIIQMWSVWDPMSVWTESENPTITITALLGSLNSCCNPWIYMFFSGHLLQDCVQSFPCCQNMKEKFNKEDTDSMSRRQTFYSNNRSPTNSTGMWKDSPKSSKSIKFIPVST
Summary of the method: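 Recombinant human V1a receptor expressed in HEK-293 cells, tested in 50 mM Tris-HCl pH 7.4 buffer with 5 mM MgCl2 and 0.1% BSA. Incubation 2 h at 25 °C in 1% DMSO. Compounds were ≥99% pure by HPLC and were kept at low temperature after isolation to prevent isomerization. Ki is the mean of duplicate measurements.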

Vasopressin V2 receptor = Vasopressin V2 receptor (Homo sapiens, UniProt P30518); assay: Displacement of [3H] (Arg8)-vasopressin from human vasopressin V2 receptor expressed in CHOK1 cell membranes after 2 hrs by liquid scintillation counting method
Vasopressin V2 receptor, sequence (P30518 whole entry): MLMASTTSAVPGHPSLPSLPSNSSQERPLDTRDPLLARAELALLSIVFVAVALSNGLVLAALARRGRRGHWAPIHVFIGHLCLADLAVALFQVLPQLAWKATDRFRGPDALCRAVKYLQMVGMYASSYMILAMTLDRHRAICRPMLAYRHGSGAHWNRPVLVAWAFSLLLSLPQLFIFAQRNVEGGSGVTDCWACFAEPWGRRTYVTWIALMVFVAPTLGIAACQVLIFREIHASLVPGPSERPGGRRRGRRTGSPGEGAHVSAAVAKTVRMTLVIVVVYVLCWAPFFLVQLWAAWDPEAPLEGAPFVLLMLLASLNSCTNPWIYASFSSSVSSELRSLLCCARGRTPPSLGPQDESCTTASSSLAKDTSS
Summary of the method: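 Membranes (9 μg aliquot) prepared from CHO-K1 cells stably transfected with human V2 receptor, in 50 mM Tris-HCl pH 7.4, 10 mM MgCl2, 0.1% BSA. Incubated with 4 nM [3H](Arg8)-vasopressin for 2 h at 25 °C in 1% DMSO. Compounds were ≥99% pure by HPLC. Ki is the mean of duplicate measurements.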

SMILES	Ki (Vasopressin V1a receptor) [nM]	Ki (Vasopressin V2 receptor) [nM]
Cc1ccccc1C(=O)Nc1ccc(C(=O)N2CCC[C@@H](O)c3cccc(C)c32)cc1	2.84	140
Cc1ccccc1C(=O)Nc1ccc(C(=O)N2CCC[C@@H](O)c3ccccc32)cc1	1.03	8.3
Cc1ccccc1C(=O)Nc1ccc(C(=O)N2CCCC(O)c3ccccc32)cc1 (racemic)	1.58	7.56
Cc1ccccc1C(=O)Nc1ccc(C(=O)N2CCC[C@H](O)c3c(C)cccc32)cc1	2.06	46
Cc1ccccc1C(=O)Nc1ccc(C(=O)N2CCC[C@@H](O)c3c(C)cccc32)cc1 (atropisomer aR)	78	1790
Cc1ccccc1C(=O)Nc1ccc(C(=O)N2CCC[C@H](O)c3ccccc32)cc1	1.85	4.87
Cc1ccccc1C(=O)Nc1ccc(C(=O)N2CCCC(O)c3c(C)cccc32)cc1 (racemic)	6.75	160
Cc1ccccc1C(=O)Nc1ccc(C(=O)N2CCCC(O)c3cccc(C)c32)cc1 (stereo not drawn)	6.26	170
Cc1ccccc1C(=O)Nc1ccc(C(=O)N2CCC[C@H](O)c3cccc(C)c32)cc1	4.68	54
